Screening results from PubChem.
SKN-1 block: suppressors of acrylamide-induced Pgst-4::GFP reporter in worms, primary screen, SKN-1 inhibitor project, whole organism, uHTS, GFP/RFP fluorescence ratio, strain VP596. C. elegans VP596 Pgst-4::GFP/RFP ratio, 24 h. inhibition, % at 21.8 µM. 360,000 compounds, 0.49% hits;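 active = interference check ratio from 0.5 to 1.5 plus GFP to RFP signal ratio inhibition reaching or exceeding a fixed threshold, cut at about 30% in these data, passing the limit was not always enough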
MT1-MMP act inh: blockers of MT1-MMP proenzyme processing, primary screen, HT1080 RFP-PRO-GFP cells, GFP/RFP fluorescence | 360,000 compounds, 0.061% hits | GFP/RFP ratio fluorescence, overnight; percent of plate control window, DMSO zero | GFP/RFP ratio change, % at 20 µM | AID 651647, 2012 | Matrix metalloproteinase-14 (Homo sapiens), P50281;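 active = GFP/RFP ratio change of at least 30% with cell ATP level not reduced by more than half and red fluorescence within 50% of control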
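Material – HT1080 RFP-PRO-GFP cells · Control set – DMSO wells and RFP-L50D-GFP cells · Incubation – overnight cell settling, then overnight compound exposure, 37 °C, 5% CO2 · Compound dosing – single-point 20 µM compound, 1% DMSO · Read-out – GFP/RFP fluorescence ratio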
DDE Tn7 FP inh: inhibitors of Tn7 peptide binding to fibrin DD(E), primary screen, biochemical, fluorescence polarization, human fibrin, Tn7 probe. inhibition, % at 8.3 µM. FP displacement of FITC-Tn7 peptide from fibrin DD(E); 0% = median of compound wells per plate. 370,000 compounds, 0.13% hits. AID 720508, 2013. Fibrinogen beta chain (Homo sapiens), P02675;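 active = inhibition above the mean of compounds falling within the control limits plus 3 SD of them, cut at about 14% in these data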;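 also: 0% = plate median of compound wells and 100% = 10 µM Aha-Tn7 peptide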
Target sequence (P02675 whole entry, looked up): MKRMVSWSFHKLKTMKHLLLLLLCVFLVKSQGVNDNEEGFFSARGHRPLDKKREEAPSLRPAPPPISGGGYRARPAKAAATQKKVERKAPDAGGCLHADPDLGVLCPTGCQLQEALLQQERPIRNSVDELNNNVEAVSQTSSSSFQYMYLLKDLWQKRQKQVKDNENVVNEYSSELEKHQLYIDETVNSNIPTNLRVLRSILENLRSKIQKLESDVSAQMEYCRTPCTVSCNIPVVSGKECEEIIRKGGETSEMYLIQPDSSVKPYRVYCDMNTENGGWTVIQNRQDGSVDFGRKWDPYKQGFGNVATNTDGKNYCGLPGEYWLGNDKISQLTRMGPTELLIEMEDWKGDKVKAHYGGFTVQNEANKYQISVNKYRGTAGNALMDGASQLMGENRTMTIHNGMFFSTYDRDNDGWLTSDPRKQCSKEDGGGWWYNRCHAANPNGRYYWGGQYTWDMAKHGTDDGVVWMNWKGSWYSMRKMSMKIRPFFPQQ
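Assay system: Fibrin-DD(E) protein isolated from polymerized human fibrin clots; read-out basis: percent inhibition; medium: Tris/NaCl/CaCl2 buffer, pH 7.8; signal: FP measurement; incubation: 10 min plus 3 h, room temperature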
DDE Tn6 FP inh: inhibitors of Tn6 peptide binding to fibrin DD(E), primary screen, biochemical, fluorescence polarization, human fibrin, Tn6 probe; Fibrin DD(E) TRITC-Tn6 fluorescence polarization displacement; inhibition, % at 8.3 µM; AID 720509, 2013; 370,000 compounds, 0.21% hits; Fibrinogen beta chain (Homo sapiens), P02675;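 active = inhibition above a per-campaign cutoff: mean of compounds within control limits plus 3 SD, cut at about 15% in these data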;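 also: 0% = median of all compound wells on the plate and 100% = blocking peptide control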
Numbers without * were called inactive; nt = not tested or not shown. Rows were chosen to be rich in hits. Some 0.84% of all compounds tested hit in one or more screens of this group.

SMILES	SKN-1 block	MT1-MMP act inh	DDE Tn7 FP inh	DDE Tn6 FP inh
CCN1C(=O)C2C(c3ccccc3F)NC(Cc3ccc(O)cc3)(C(=O)OC)C2C1=O (stereo not given)	37*	-3	-5	2
N=c1oc2ccccc2cc1-c1nc(-c2ccccc2)cs1	58*	-3	2	-1
C=CCNC(=O)CN(Cc1ccccc1)S(=O)(=O)c1ccc(C)cc1	-1	-2	-4	4
O=[N+]([O-])c1ccccc1NCCOc1ccccc1	46*	5	-3	-2
CC(C)NC(=O)C1(C)CN(S(C)(=O)=O)CC(=O)N1CCc1ccc(O)cc1 (stereo not given)	-1	2	5	7
COC(=O)[C@]12C[C@H](CC(=O)NCc3cccc(C(F)(F)F)c3)C(=O)N(CCc3ccc(OC)c(OC)c3)C1=C[C@H](COCc1ccccc1)O[C@@H]2C	nt	nt	3	1
O=C(Nc1cccc(S(=O)(=O)N2CCCCCC2)c1)c1ccc2ccccc2n1	7	-11	-3	3
Cc1ccc(NC(=O)CSCC(=O)Nc2ccccc2C(=O)N2CCCCC2)cc1	46*	1	-6	2
CCOc1ccccc1NC(=O)CSc1ncnc2c1oc1ccccc12	34*	-2	-4	-7
COc1ccc(CNC(C)C(=O)Nc2ccc3ccccc3c2)cc1OC (stereo not given)	51*	1	-12	-2
COc1cc(C(=O)Nc2ccc(-n3cnnn3)c(C)c2)cc(OC)c1OC	4	15	10	-2
Cc1ccc2nc(-c3ccc4c(c3)OCCO4)cn2c1	-7	3	-1	0
FC(F)(F)c1ccc(-c2nc3ccccc3s2)cc1	9	3	-9	11
CC1(c2ccccc2)NC(=O)N(CC(=O)N2CCN(S(=O)(=O)c3cccc(C(F)(F)F)c3)CC2)C1=O (stereo not given)	-12	5	5	-5
COC(=O)[C@]12C[C@H](CC(=O)N3CCN(C(=O)C4CC4)CC3)C(=O)N(Cc3ccc(Cl)cc3Cl)C1=C[C@H](C1CCCC1)O[C@@H]2C	nt	nt	-3	-5
O=C(/C=C/Nc1ccccc1)c1ccccc1	36*	-5	5	2
Cc1c(C)n(Cc2ccc(F)cc2)c2ccc(C(=O)N3CCN(c4ccccn4)CC3)cc12	59*	22	1	-10
COc1ccc(-n2c(C)nc3cc(C(=O)NCc4ccco4)ccc32)cc1	41*	6	0	-4
Cc1c(-n2c(CN3C(=O)c4ccccc4C3=O)nc3ccccc3c2=O)c(=O)n(-c2ccccc2)n1C	40*	2	1	5
CCN1C(=O)[C@H]2[C@@H](c3ccc(-c4cccc(Cl)c4)cc3)N3CCCC[C@@]3(C(=O)OC)[C@H]2C1=O	22	0	-5	2
CCOC(=O)C1Nc2ccccc2C2C(O)C(O)CC12 (stereo not given)	12	46*	2	-2
c1ccc(C[n+]2csc3ccccc32)cc1	1	2	-1	-17
CSc1ccc(NC(=O)NCCCN2CCN(c3ccccc3F)CC2)cc1	33*	8	nt	nt
CCn1c(CNC(=O)C2CCCCC2)cc2ccccc21	15	0	2	3
CC1(NC(=O)C23CC4CC(CC(C4)C2)C3)CCS(=O)(=O)C1 (stereo not given)	3	-2	-7	-2
SMILES	SKN-1 block	MT1-MMP act inh	DDE Tn7 FP inh	DDE Tn6 FP inh
COC(=O)c1c(NC(=O)c2ccco2)sc2c1CCC2	40*	-5	7	3
O=C1/C(=C/c2cccs2)SC(=S)N1CC(=O)N1CCCCC1CCO (stereo not given)	44*	2	2	0
CN(Cc1ccccc1)C(=O)OCc1cn(Cc2cccc(F)c2)nn1	nt	nt	-1	8
O=C(/C=C/Sc1ccccc1)c1ccc(Cl)cc1	36*	-23	6	9
Clc1ccc(Cn2nnc(-c3ccccc3)n2)cc1	54*	3	-12	-3
CSC1=C(C#N)C(c2ccc(Cl)cc2)C2=C(CC(C)(C)CC2=O)N1 (stereo not given)	35*	-14	3	4
CCCc1cc2nnc(SCC(=O)N(C)C3CCCCC3)n2c(N)n1	43*	-5	8	-4
O=C(O)C(Oc1ccc2ccccc2c1)c1ccccc1 (stereo not given)	40*	2	1	-2
C[C@H]1[C@@H](OC(=O)NCc2ccc(Cl)c(Cl)c2)CC[C@@]23CCCN2C(=O)CCC[C@@H]13	nt	nt	-1	-1
O=C(Nc1nc(-c2ccc(Cl)s2)cs1)c1ccco1	85*	2	2	-4
O=C(/C=C\Nc1ccc(Br)cc1)c1cccnc1	86*	2	1	6
O=C(Nc1ccon1)c1sc2cc(F)ccc2c1Cl	10	2	-2	-9
Cc1ccc(CC(=O)Nc2ccc(F)c([N+](=O)[O-])c2)cc1C	-11	2	0	1
S=c1[nH]c2ccccc2o1	13	-6	0	-4
CCCC(=O)N1CCN(c2ccc(NC(=O)c3cc4ccccc4o3)cc2)CC1	48*	1	1	3
O=C(/C=C/Sc1ccccc1)c1ccccc1	81*	-17	7	4
COC(=O)[C@]12C[C@H](CC(=O)N3CCC(c4ccccc4)CC3)C(=O)N(CCc3ccc(OC)c(OC)c3)C1=C[C@H](COCc1ccccc1)O[C@@H]2C	nt	nt	5	0
CCOC(=O)C1=C(C(=O)OCC)C2N(Cc3ccc(C#N)cc3)c3ccccc3[C@@]23C[C@@H](C(=O)OC)N(S(=O)(=O)c2ccc(C#N)cc2)C3=N1 (stereo not given in full)	nt	nt	-1	-6
O=C(c1cc(-c2ccccc2)on1)N1CCc2ccccc2C1	37*	2	-1	7
Cc1c(C)n(CCCN(C)C)c2ncnc(NC3CCCCC3)c12	14	1	-6	-5
CCOC(=O)c1c(CSCc2ccccc2)oc2ccc(O)c(CN(C)C)c12	3	-6	0	-8
CCOc1ccc2cc(C3CC(c4ccco4)=NN3S(C)(=O)=O)c(=O)[nH]c2c1 (stereo not given)	10	2	-9	3
CCOc1ccc(-n2c(SCC(=O)c3ccc4ccccc4c3)nnc2-c2ccc(OC)cc2)cc1	nt	nt	-12	3
Nn1c(=S)[nH]c2sc3c(c2c1=O)CCCC3	36*	2	5	-11
COc1ccccc1N1CCN(CC(=O)c2c[nH]c3ccccc23)CC1	-5	3	3	-6
Cc1ccc(-c2csc(N/N=C/c3ccco3)n2)cc1	60*	-9	1	-6
O=S1(=O)CC(c2ccccc2)=NN=C(c2ccccc2)C1	36*	4	-4	2
CN(C)c1ccc(N=Nc2cccc(F)c2)cc1	34*	1	-2	4
